This note sets out measurements from ChEMBL document CHEMBL4513216, “Probing the Open Global Health Chemical Diversity Library for Multistage-Active Starting Points for Next-Generation Antimalarials” (ACS Infect Dis, 2020).

Structures are written as SMILES.

The nature of this data set: Toxicity liver stage against HepG2, at 10uM. The class given is cell-based. Also on record: test concentration 10 uM, cell line HepG2-A16-CD81EGFP. The settings on record: human, HepG2-A16-CD81EGFP cells; read-out: INHIBITION
In a few lines: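 Uninfected HepG2-A16-CD81EGFP cells, 3 × 10^3 per well, 1536-well, plated on prespotted compound at 10 μM final, parasite-free screening media added to match infected plates; puromycin 10 μM positive, DMSO 0.5% negative; run in parallel with 48 h PbLuc assay at 37 °C, 5% CO2; viability by CellTiter-Glo luminescence, normalized to controls.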
For the compound `O=C(NC[C@H]1OC[C@@H](NC2CCCCC2)[C@@H]1O)Nc1ccccc1`, the cytotoxicity at 10 µM is -11.6%.
For `CC(C)(C)C(=O)N1C[C@@H](F)[C@@H](OCc2nc3ncccc3[nH]2)C1`, the cytotoxicity at 10 µM was found to be 2.97%.
The same measure for `COc1ccc(Cl)c(-c2noc3ncn(CCC(=O)O)c(=O)c23)c1`: 7.25%; for `Cc1nnc(SCc2cc(=O)n3c4c(sc3n2)CCCC4)[nH]1`: -9.67%; for `CCS(=O)(=O)Nc1ccc2c(c1)OCC(C)(C)C(=O)N2C`: -17.2%.
To `COCCNC(=O)Cn1cc(OCc2ccc(F)cc2)c(=O)cc1C` belongs -3.04%; to `CSc1ncccc1C(=O)NCCC(O)c1cccs1` (configuration not stated), -4.68%; to `O=C(Nc1cccnc1)c1ccc(-n2cncn2)nn1`, 4.48%.
To `CNC(=O)CS(=O)(=O)C1CCN(S(=O)(=O)c2ccccc2Cl)CC1` belongs 11.7%; to `CN(C)CCN1C(=O)CCCC12CCCN(Cc1ccc[nH]1)C2` (configuration not stated), -10.1%.
As for `Cc1noc(C)c1CN1CCCC2(CCN(C(=O)N3CCOCC3)C2)C1` (configuration not stated), the cytotoxicity at 10 µM was found to be 3.35%.
The same measure for `O=C(C1CCCO1)N1CCCn2c(nnc2Cn2cccc2)C1` (configuration not stated): 16.4%; for `Cc1nnc([C@H]2C[C@H]3OCC[C@H]3N(S(=O)(=O)C3CC3)C2)o1`: -4.11%.
The same measure for `CCCc1ccc(N2CCN(Cc3nc4ccccc4n3C)CC2)cc1`: 7.06%; for `CC(C)(C)n1cc(C(=O)NCCCn2ccnc2)c2cccnc21`: 0.698%; for `c1csc(CN2CC[C@H]3C[C@H](c4ccncn4)O[C@@H]3C2)c1`: 1.17%.
The same measure for `CCCN(C(=O)CCS(=O)(=O)Cc1ccccc1)c1cccc(C)c1`: -2.67%; for `CCc1ccc(NC(=O)c2n[nH]c(-n3cnnc3)n2)cc1`: 4.68%; for `CCN1CCCC(O)(CNCc2ccccn2)C1` (configuration not stated): -5.69%.
For the compound `c1ccc(-c2nn3c(CN4CCOCC4)nnc3s2)nc1`, the cytotoxicity at 10 µM came to 9.9%.
To `COCC(=O)NCc1ccc(-c2ncncc2C(=O)N(C)C)cc1` belongs 3.02%; to `CC(=O)N1CCC1c1nc(-c2ccc(C)s2)no1` (configuration not stated), -1.78%; to `COCCn1c(=O)n(C)c(=O)c2ccc(C3CCN(C(C)=O)CC3)nc21`, 4.89%.
The same measure for `c1cncc(N2CCC(c3ccncc3)CC2)c1`: 2.59%; for `Cn1cc(CN2CCCCC2c2ccc(-c3cnn(C)c3)nc2)cn1` (configuration not stated): 9.25%.
Regarding `CN(C)C(=O)C1CN(c2ncccn2)CCN1C` (configuration not stated), the cytotoxicity at 10 µM was -0.419%.
As to `CC(C)Oc1ccc(C(=O)N2CC[C@H](O)[C@@H](n3ccnc3)CC2)cc1`, the cytotoxicity at 10 µM is -12.8%.
The same measure for `CC(=O)N1CCCC(c2ccc3sc(N)nc3n2)C1` (configuration not stated): 0.248%; for `CNc1cccc(C2CCCN(C(=O)c3ccn(C)n3)C2)n1` (configuration not stated): -13.4%.
Consider `Cc1nc(-c2ccc(C(=O)O)cc2)cc(C2CCN(C(C)C)CC2)n1`, for which the cytotoxicity at 10 µM was -6.69%.
The same measure for `CC(=O)N1CCC2(CC1)CC(NS(C)(=O)=O)c1ccccc1O2` (configuration not stated): 5.53%.
Take `Cc1nc(C)c(CNC(=O)NC2CC(C)(C)OC2(C)C)s1` (configuration not stated): the cytotoxicity at 10 µM is -0.864%.
The same measure for `CSc1ccc(C(=O)N(c2ccc(F)cn2)C2CCOCC2)o1`: -10.7%; for `Cc1cccc(C)c1CN1C(=O)CC2(CCSC2)C1=O` (configuration not stated): 14.9%; for `CCOc1c(Cl)cccc1NS(=O)(=O)c1cc(C)c(C(=O)O)s1`: 2.13%.
To `CCOCCCC(=O)Nc1c(-c2ccc(F)cc2)ncn1C` belongs -9.19%.
Consider `Cc1nc(C)n(CC2CN(CCc3ccccc3Cl)CCO2)n1` (configuration not stated), for which the cytotoxicity at 10 µM was -0.431%.
Regarding `CC(C)C(NC(=O)c1ccco1)C(=O)N1CCC2(CC1)OCCO2` (configuration not stated), the cytotoxicity at 10 µM is 6.05%.
To `CN(C)C(CNC(=O)N(Cc1ccco1)C1CC1)c1cccs1` (configuration not stated) belongs 3.06%; to `COc1ccc(C2(NC(=O)C3CC(=O)N(C)C3)CCCC2)cc1` (configuration not stated), 14.7%; to `COc1ccccc1OCCN(C)c1cc(C)nc(N)n1`, 10.4%.
The same measure for `Cn1cc(CNc2ccc(CCO)cc2)c(-c2ccncc2)n1`: 5.82%; for `COCC(=O)Nc1cc(Br)cnc1OCC(F)(F)F`: -5.6%.
To `CCN(C)CC1CCN(c2ncc(Br)cn2)C1` (configuration not stated) belongs -2.55%; to `CC(NCCCN1CCCN(C)CC1)C(C)(C)C` (configuration not stated), 29.9%; to `Cc1cc(F)cc(S(=O)(=O)Nc2ccn(CCCC#N)n2)c1`, 18%.
Take `CCn1c(CN2CCOC(Cn3cccn3)C2)nc2c(F)cccc21` (configuration not stated): the cytotoxicity at 10 µM is -3.43%.
`CCc1noc(CN(C)CCC(=O)Nc2ccccc2C#N)n1`: the cytotoxicity at 10 µM came out at 9.69%.
To `COc1ccc(S(=O)(=O)Cc2cc(C)on2)cc1` belongs 7.55%; to `NC(=O)C1CCCN1Cc1ccccc1NC(=O)Cc1cccs1` (configuration not stated), 7.31%.
For `CC(C)C(C)NC(=O)CCN1C(=O)CCc2cc(F)ccc21` (configuration not stated), the cytotoxicity at 10 µM is 8.91%.
Consider `Cc1cnn(CCCNC(=O)NC2CCN(CC(F)(F)F)C2=O)c1` (configuration not stated), for which the cytotoxicity at 10 µM was determined as 5.79%.
To `COc1ccccc1CN(Cc1nc2c(cnn2C)c(=O)[nH]1)C1CC1` belongs 15%; to `CC(C)(O)CNc1ccc(C#N)c(C(F)(F)F)c1`, 1.23%; to `Cc1nc(C)c(CNC(=O)N2CCc3ccccc3C2CO)s1` (configuration not stated), 23.7%.
The same measure for `CC(=O)N1CCO[C@@H]2CN(C(=O)c3cc(C)oc3C)CC[C@@H]2C1`: 10.5%.
The same measure for `CCCNC(=O)c1cc2c(c3ccccc3n2C)n1C(=O)N(C)C`: 0.539%.
Regarding `C[C@H](O)CNc1cc(-c2ccccc2)ncn1`, the cytotoxicity at 10 µM is -11.2%.
To `Cc1ncncc1-c1ccnc(NC(C)C)n1` belongs -0.279%.
The same measure for `CN1CCN(CC2CC2)C(=O)c2cnc(N3CCOCC3)nc21`: -10.3%.
To `Cc1csc2ncc(-c3ccnc(N4CCCN(C)CC4)n3)c(=O)n12` belongs -6.97%; to `COCC1CCN(C(=O)c2cn(Cc3cccc(C(F)(F)F)c3)nn2)C1` (configuration not stated), -0.695%; to `c1cnn(CCC2CCCCN2Cc2cnc(C3CCCCC3)nc2)c1` (configuration not stated), 0.106%.
With `CC1CN(CCC(=O)NCCc2cccnc2)Cc2ccccc2O1` (configuration not stated), the cytotoxicity at 10 µM is -3.34%.
The same measure for `CCN(CCn1cccn1)Cc1nc(-c2cc(F)ccc2F)oc1C`: -1.57%; for `FC(F)(F)C1CN(Cc2cnc3c(-c4ccccc4)cnn3c2)CCO1` (configuration not stated): -2.34%; for `CC(C)c1nccn1Cc1cc(C(=O)NCC(C)n2ccnc2)n[nH]1` (configuration not stated): -0.419%.
To `N#Cc1ccc(Oc2cc(F)c(CN3CCCC3)c(F)c2)nc1` belongs -8.74%; to `CNc1ncccc1C(=O)N1CCN(C)C2(CCN(C)CC2)C1`, 7.16%; to `CCSCCn1c(=O)n(Cc2ccc(F)cc2)c2ncc(C(=O)O)cc21`, -2.54%.
The same measure for `CN(C)C(=O)c1ccc(N2CCC3(CCC(=O)N(CCO)C3)CC2)nc1`: 3.8%; for `CC(C)C(=O)N1CCC(c2nc3c([nH]2)CCCNC3=O)CC1`: 1.74%; for `CCCC1(CO)CCCN(c2ncnc3c2c(C)nn3C)C1` (configuration not stated): 2.72%.
For the compound `Cc1cccc(-c2nccn2C2CC(=O)N(C(C)C)C2)n1` (configuration not stated), the cytotoxicity at 10 µM came to 5.62%.
To `OC1(CNCc2noc(Cc3ccccc3)n2)CCCNC1` (configuration not stated) belongs 5.19%.
Turning to `Cc1ccc(S(=O)(=O)NC2CC2)cc1C`, the cytotoxicity at 10 µM was -10.6%.
Take `CCn1ccnc1CN1CCN(C(C)C(=O)N2CCC(C)CC2)CC1` (configuration not stated): the cytotoxicity at 10 µM was -10.7%.
To `Cc1ccc(NC2CCN(C(=O)CCNS(C)(=O)=O)CC2)nn1` belongs -5.58%; to `Cc1cc(C)n(CC2CCCN2CCS(=O)(=O)c2ccccc2)n1` (configuration not stated), -7.23%; to `Cc1cc(CN2CCCC2c2noc(C)n2)no1` (configuration not stated), 2.48%.
The same measure for `Cc1ccc(N2CCCC(NCC(=O)NC3CCOCC3)C2)nn1` (configuration not stated): 3.08%; for `c1ccc2sc(N3CCOC(Cn4cccn4)C3)nc2c1` (configuration not stated): -12.8%; for `CCCn1nc2c(cc1=O)CN(CC(=O)Nc1nnc(C)s1)CC2`: -11.3%.
To `COCCN1CCCN(C(=O)NC(C)Cn2ccnc2)CC1` (configuration not stated) belongs -9.29%; to `O=C(c1cc(F)ccc1F)C1CCN(C(=O)c2cccnc2O)CC1`, -3.99%; to `O=C(NCc1ccc(Cl)cc1)N1CCN(CC(O)C2CC2)CC1` (configuration not stated), 8.66%.
`Cc1ccsc1CN1CCC2(CC1)CC(OCc1cccnc1)CO2` (configuration not stated): the cytotoxicity at 10 µM is 3.45%.
The same measure for `COc1cc(N2CCC3(CC2)CC(N2CCN(C)CC2)CO3)ncn1` (configuration not stated): -9.11%; for `COc1ccc(OC)c(CN(Cc2ccco2)Cc2[nH]cnc2C)c1`: -2.51%; for `OCCN1CC2(CCN(CC3CC3)CC2)c2ccccc21`: 6.4%.
To `O=S(=O)(NC1CCC12CCN(CC1CC1)CC2)c1ccccc1` (configuration not stated) belongs -7.82%; to `Cc1nn(C)c(N(C)C)c1CNCc1cccnc1-n1cncn1`, -0.313%; to `COc1cc(CNC2CCCc3c2cnn3C)cc(OC)c1` (configuration not stated), -6.85%.
As to `COCCN(C)C[C@@H]1CCC[C@@H]2CN(c3ncccn3)C[C@@H]21`, the cytotoxicity at 10 µM turned out to be 4.79%.
On to `O=C(c1ccnnc1)N1CCN2C[C@H](Oc3cccc(F)c3)C[C@H]2C1`, for which the cytotoxicity at 10 µM was -1.96%.
The same measure for `COCc1nn(CC2CC2)c2c1CN(Cc1ccco1)CC2`: 2.35%; for `O=c1occ(CN2CCCCCC2)c(O)c1CN1CCCCCC1`: -8.1%.
